Measurements published in paper PMC9231628 (Proceedings of the National Academy of Sciences of the …, 2022).
pIC50: −log10 of the molar value. Blank lines part the entries; values can stand above or below the compound they belong to.

Assays:
Oncopeltus Na+/K+-ATPase = assay: Na+/K+-ATPase inhibition assay, Oncopeltus neural enzyme; assay type: biochemical, Oncopeltus fasciatus; settings: from Fig. 3
Procedure, shortened: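 Neural-tissue enzyme; stocks in 20% DMSO/H₂O (5 mM, or 1 mM for one test compound). Six-point 1/10 dilution series, diluted 1:5 into Tris-buffered ATP, NaCl, KCl, MgCl₂ plus enzyme; 37 °C, 20 min, shaking. Stopped with 10% SDS; Pi by Taussky–Shorr at 700 nm. Background: 10 mM ouabain, no KCl. IC50 from four-parameter logistic mixed model; ratios use monarch enzyme or ouabain IC50s.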

monarch butterflies = settings: cited from earlier work
monarch Na+/K+-ATPase = monarch Na+/K+-ATPase (Danaus plexippus, UniProt K0G7C4); settings: monarch enzyme; cited from earlier work
Sequence of monarch Na+/K+-ATPase (K0G7C4 1-1009): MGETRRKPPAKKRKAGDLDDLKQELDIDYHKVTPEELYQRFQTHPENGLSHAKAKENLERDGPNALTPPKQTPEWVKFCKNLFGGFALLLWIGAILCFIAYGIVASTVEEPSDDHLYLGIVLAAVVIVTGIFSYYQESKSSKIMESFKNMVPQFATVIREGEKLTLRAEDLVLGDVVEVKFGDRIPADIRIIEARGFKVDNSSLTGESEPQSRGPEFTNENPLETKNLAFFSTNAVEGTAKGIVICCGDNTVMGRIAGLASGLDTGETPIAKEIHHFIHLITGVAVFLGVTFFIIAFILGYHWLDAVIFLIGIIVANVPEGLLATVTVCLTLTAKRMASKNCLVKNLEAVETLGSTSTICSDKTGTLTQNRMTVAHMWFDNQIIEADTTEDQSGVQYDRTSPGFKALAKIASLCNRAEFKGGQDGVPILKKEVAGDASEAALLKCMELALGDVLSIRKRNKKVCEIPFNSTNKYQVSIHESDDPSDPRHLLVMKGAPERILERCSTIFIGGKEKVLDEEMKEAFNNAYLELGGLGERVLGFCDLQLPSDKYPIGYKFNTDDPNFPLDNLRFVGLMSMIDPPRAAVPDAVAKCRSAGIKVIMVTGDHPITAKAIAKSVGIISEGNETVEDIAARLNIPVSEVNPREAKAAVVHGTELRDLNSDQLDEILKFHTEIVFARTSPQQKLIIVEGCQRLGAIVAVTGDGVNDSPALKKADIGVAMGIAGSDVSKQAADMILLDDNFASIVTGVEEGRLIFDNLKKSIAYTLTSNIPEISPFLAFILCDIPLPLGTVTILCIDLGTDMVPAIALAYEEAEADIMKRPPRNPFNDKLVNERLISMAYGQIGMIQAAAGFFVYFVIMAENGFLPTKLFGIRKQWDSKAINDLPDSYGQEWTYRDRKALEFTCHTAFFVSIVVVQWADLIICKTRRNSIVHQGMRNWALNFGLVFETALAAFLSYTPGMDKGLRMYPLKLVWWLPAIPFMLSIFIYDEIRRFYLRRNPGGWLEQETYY

Oncopeltus fasciatus = assay: Laboratory rearing on A. syriaca seeds: sequestration of seed cardenolides; assay type: in vivo; settings: bugs reared on A. syriaca seeds from Ithaca, NY
Procedure, shortened: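 Field-collected Oncopeltus (Ithaca, NY) reared on a pooled A. syriaca seed lot for fewer than five generations. Whole adults and seeds, 50 mg ground freeze-dried each, extracted in methanol with 20 µg digitoxin internal standard. Analysed by C18 HPLC-UV (acetonitrile/water gradient, 218 nm), with cardenolides taken as peaks with a 214–222 nm maximum. Quantified by peak area against digitoxin on a dry-mass basis; HRMS for identification.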

Compound: C[C@@H]1O[C@@H](O[C@H]2C[C@@H](O)[C@]3(CO)[C@H]4[C@H](O)C[C@]5(C)[C@@H](C6=CC(=O)OC6)CC[C@]5(O)[C@@H]4CC[C@]3(O)C2)[C@H](O)[C@H](O)[C@H]1O [Ouabain, ouabain]
- advantage (tolerance) of Oncopeltus enzyme over monarchs (Oncopeltus Na+/K+-ATPase): 2 fold

Compound: C[C@@H]1C[C@@]2(NCCS2)[C@]2(O)O[C@@H]3C[C@@]4(C=O)[C@@H](CC[C@@H]5[C@@H]4CC[C@]4(C)[C@@H](C6=CC(=O)OC6)CC[C@]54O)C[C@H]3O[C@@H]2O1 [Voruscharin, voruscharin]
- effect on monarch growth (monarch butterflies): negatively impacts monarch growth
- pIC50 (monarch Na+/K+-ATPase): 5.70

- share of the total cardenolides in bugs (Oncopeltus fasciatus): 33%
Compound: Aspecioside A
